Test results as given in ChEMBL document CHEMBL4706595, “1,3-Oxazine-2-one derived dual-targeted molecules against replicating and non-replicating forms of Mycobacterium tuberculosis” (Eur J Med Chem, 2020).
Values after ≈ are worked out from the molar mass of the structure shown.

What was measured:
[1] = test system: Mycobacterium tuberculosis; test: Antimycobacterial activity against rifampicin-resistant Mycobacterium tuberculosis H37Rv ATCC 35838 assessed as inhibition of bacterial growth by agar plate dilution method; format: functional
Method in brief: (§1)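 MIC determined by agar plate dilution method; isoniazid and rifampin run as references.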

[2] = test system: Mycobacterium tuberculosis; test: Antimycobacterial activity against isoniazid-resistant Mycobacterium tuberculosis H37Rv ATCC 35822 assessed as inhibition of bacterial growth by agar plate dilution method; format: functional; method in brief: as §1

SMILES | MIC [1] [µg/mL] | MIC [2] [µg/mL]
CC(C)=CCC/C(C)=C/COc1ccc(C(=O)OCCCOc2cccc(Nc3nc4ccccc4c(=O)o3)c2)cc1 | 2.6 (≈ 4.57 µM) | 4.4 (≈ 7.74 µM)
CC(C)=CCC/C(C)=C/CC/C(C)=C/COc1ccc(C(=O)OCCCOc2cccc(Nc3nc4ccccc4c(=O)o3)c2)cc1 | 1.8 (≈ 2.83 µM) | 2.3 (≈ 3.61 µM)
NNC(=O)c1ccncc1 [ISONIAZID] | 0.25 (≈ 1.82 µM) | > 8
CO[C@H]1/C=C/O[C@@]2(C)Oc3c(C)c(O)c4c(O)c(c(/C=N/N5CCN(C)CC5)c(O)c4c3C2=O)NC(=O)/C(C)=C\C=C\[C@H](C)[C@H](O)[C@@H](C)[C@@H](O)[C@@H](C)[C@H](OC(C)=O)[C@@H]1C [RIFAMPIN] | > 2 | 0.03 (≈ 0.0365 µM)
